Results as given in ChEMBL document CHEMBL3763110, “A potent and selective inhibitor targeting human and murine 12/15-LOX” (Bioorg Med Chem, 2016).

Columns and labels:
[1] = molecular target: T1, Polyunsaturated fatty acid lipoxygenase ALOX15 (Homo sapiens, UniProt P16050); assay: Inhibition of N-terminal His6-tagged human 12/15-LOX using arachidonic acid as substrate by UV-visible spectrophotometric analysis
T1 sequence (P16050 whole entry): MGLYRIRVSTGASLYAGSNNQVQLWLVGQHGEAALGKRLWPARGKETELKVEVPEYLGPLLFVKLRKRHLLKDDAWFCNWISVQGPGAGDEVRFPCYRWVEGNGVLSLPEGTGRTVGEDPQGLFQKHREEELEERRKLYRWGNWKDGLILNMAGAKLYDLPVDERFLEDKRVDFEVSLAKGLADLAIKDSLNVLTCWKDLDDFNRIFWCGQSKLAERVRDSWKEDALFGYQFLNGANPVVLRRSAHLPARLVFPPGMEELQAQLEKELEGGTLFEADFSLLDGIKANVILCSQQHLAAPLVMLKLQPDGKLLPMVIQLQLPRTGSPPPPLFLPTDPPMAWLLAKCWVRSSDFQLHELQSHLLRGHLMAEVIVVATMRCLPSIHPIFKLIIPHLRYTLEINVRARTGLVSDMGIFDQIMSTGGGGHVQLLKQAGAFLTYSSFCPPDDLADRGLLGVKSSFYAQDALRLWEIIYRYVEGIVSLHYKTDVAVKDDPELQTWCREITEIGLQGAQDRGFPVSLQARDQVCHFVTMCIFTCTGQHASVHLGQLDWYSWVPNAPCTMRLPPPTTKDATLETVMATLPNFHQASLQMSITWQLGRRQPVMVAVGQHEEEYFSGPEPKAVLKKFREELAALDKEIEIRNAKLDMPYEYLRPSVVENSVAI

[2] = molecular target: T2, Polyunsaturated fatty acid lipoxygenase ALOX15 (Mus musculus) (UniProt P39654); assay: Inhibition of glutamate-induced 12/15-LOX-dependent cell death in mouse HT22 cells assessed as increase in cell survival at 5 uM by LDH release assay; format: cell-based; details: HT-22
T2 sequence (whole entry): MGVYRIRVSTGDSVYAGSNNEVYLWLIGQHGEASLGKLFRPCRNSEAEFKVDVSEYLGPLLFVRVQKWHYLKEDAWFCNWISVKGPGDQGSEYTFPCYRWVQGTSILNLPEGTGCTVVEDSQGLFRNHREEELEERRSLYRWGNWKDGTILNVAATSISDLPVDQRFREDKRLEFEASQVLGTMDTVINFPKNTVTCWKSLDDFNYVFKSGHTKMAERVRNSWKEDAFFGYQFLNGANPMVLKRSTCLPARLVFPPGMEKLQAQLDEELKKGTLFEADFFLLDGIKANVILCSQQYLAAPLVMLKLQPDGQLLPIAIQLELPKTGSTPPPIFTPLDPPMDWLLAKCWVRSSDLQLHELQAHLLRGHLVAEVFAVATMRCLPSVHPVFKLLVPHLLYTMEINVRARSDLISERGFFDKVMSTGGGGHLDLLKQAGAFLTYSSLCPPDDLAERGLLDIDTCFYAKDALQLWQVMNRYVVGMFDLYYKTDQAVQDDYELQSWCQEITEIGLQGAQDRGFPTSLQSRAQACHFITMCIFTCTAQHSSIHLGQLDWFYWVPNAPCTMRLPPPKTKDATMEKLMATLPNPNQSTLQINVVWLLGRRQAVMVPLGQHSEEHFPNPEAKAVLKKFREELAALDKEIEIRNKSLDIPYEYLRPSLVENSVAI
How it was run: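 Mouse HT-22 neuronal cells grown in DMEM with 10% FBS and penicillin/streptomycin. Seeded at 1 × 10^4 cells/well and treated 18h later at ~50–70% confluence. Medium was replaced and 5 mM glutamate added with compound at 5, 10 or 20 μM, or DMSO control (max 0.1% final). LDH measured separately in cell extracts and media; % LDH released to medium calculated after background subtraction.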

[3] = molecular target: T3, Polyunsaturated fatty acid lipoxygenase ALOX12 (Homo sapiens, UniProt P18054); assay: Inhibition of N-terminal His6-tagged human 12-LOX using arachidonic acid as substrate by UV-visible spectrophotometric analysis
T3 sequence (P18054 whole entry): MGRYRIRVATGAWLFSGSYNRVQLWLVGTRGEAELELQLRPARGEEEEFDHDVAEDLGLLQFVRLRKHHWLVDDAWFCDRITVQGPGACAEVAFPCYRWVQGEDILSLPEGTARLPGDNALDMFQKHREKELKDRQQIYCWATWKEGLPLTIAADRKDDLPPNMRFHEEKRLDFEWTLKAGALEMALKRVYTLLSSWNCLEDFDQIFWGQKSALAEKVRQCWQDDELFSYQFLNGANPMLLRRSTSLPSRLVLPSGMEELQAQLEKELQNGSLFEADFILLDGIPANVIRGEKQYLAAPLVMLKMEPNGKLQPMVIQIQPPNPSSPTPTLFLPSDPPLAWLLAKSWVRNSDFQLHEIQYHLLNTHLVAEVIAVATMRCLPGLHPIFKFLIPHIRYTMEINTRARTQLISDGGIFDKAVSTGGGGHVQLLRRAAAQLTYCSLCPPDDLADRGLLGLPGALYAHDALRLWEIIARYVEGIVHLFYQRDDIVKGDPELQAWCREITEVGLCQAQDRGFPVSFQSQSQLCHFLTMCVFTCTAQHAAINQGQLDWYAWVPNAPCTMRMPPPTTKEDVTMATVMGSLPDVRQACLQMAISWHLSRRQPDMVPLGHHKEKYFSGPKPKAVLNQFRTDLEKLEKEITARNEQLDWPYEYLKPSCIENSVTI

[4] = molecular target: T4, Polyunsaturated fatty acid lipoxygenase ALOX15B (Homo sapiens, UniProt O15296); assay: Inhibition of N-terminal His6-tagged human 15-LOX-2 using arachidonic acid as substrate by UV-visible spectrophotometric analysis
T4 sequence (O15296 whole entry): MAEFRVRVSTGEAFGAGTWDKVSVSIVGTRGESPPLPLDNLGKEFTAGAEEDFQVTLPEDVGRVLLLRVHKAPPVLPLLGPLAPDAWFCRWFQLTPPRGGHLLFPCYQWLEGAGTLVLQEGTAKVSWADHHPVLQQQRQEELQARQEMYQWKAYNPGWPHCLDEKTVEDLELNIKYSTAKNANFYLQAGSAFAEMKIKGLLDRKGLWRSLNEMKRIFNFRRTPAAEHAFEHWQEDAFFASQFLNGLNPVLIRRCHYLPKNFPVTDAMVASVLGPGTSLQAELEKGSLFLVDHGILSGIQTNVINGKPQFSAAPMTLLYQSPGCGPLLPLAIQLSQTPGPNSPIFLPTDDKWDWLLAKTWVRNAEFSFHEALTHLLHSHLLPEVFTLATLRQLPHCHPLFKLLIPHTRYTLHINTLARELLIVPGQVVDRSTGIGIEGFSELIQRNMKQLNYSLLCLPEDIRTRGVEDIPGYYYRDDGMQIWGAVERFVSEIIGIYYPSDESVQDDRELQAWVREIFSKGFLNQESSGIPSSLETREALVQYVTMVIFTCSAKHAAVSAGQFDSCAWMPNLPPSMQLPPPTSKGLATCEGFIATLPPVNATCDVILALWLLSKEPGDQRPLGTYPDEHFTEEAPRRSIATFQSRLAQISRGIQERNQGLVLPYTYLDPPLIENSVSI

[5] = molecular target: T5, Polyunsaturated fatty acid lipoxygenase ALOX15 (Homo sapiens) (UniProt P16050)
T5 sequence (whole entry): T1 sequence (P16050 whole entry)

[6] = molecular target: T5, Polyunsaturated fatty acid lipoxygenase ALOX15 (Homo sapiens); remark: listed apart in the source
[7] = molecular target: T6, Polyunsaturated fatty acid 5-lipoxygenase (Homo sapiens, UniProt P09917); assay: Inhibition of human 5-LOX using arachidonic acid as substrate by UV-visible spectrophotometric analysis
T6 sequence (P09917 whole entry): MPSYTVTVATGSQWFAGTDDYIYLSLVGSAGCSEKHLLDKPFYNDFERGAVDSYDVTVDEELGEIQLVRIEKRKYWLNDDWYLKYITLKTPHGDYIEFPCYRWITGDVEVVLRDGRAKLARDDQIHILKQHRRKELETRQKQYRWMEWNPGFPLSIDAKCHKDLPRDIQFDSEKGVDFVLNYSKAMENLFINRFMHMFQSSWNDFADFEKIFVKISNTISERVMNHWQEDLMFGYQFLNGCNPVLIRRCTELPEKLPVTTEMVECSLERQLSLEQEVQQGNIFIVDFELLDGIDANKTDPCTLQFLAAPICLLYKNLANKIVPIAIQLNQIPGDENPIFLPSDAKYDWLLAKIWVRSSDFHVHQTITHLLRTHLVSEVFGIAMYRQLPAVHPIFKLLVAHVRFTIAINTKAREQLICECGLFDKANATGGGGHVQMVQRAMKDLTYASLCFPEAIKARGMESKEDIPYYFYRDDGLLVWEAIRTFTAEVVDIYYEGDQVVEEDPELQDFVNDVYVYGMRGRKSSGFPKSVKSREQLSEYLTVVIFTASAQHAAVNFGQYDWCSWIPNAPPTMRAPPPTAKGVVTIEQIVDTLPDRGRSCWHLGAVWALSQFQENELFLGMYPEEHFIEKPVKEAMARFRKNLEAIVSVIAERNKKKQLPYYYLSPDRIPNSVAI

[8] = molecular target: T7, Prostaglandin G/H synthase 2 (Homo sapiens, UniProt P35354); assay: Inhibition of human COX-2 by UV-visible spectrophotometric analysis
T7 sequence (P35354 whole entry): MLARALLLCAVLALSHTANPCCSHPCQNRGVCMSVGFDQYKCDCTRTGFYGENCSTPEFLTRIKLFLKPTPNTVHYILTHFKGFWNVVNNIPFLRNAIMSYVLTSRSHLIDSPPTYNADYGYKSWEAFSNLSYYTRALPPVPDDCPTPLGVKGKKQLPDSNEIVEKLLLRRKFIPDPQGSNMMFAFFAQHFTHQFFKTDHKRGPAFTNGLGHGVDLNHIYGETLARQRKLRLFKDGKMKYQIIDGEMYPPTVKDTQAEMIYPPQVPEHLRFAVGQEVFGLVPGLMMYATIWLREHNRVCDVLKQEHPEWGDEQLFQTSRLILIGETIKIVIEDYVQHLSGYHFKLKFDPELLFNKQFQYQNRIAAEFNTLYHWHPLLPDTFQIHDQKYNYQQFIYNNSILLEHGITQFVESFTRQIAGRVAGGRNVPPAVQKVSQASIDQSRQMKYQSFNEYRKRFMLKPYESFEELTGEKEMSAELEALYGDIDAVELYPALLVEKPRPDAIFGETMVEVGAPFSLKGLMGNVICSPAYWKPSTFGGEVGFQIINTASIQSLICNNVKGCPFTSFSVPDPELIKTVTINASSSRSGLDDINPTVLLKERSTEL

SMILES	IC50 [1] [µM]	Survival [2] [%]	other results
Oc1ccccc1-c1cc[nH]n1	> 50	–	–
COc1ccc(C(=O)c2c[nH]nc2-c2cc(C)ccc2O)cc1	> 50	–	–
COc1ccc(-c2cc(-c3ccccc3O)[nH]n2)cc1	10	7	–
Oc1ccc(Br)cc1-c1cc(-c2ccccc2Cl)[nH]n1	> 50	–	–
Oc1ccc(Br)cc1-c1cc(-c2ccccc2)[nH]n1	> 50	–	–
COc1ccc(-c2cc(-c3cc(OC)ccc3O)[nH]n2)cc1	6	96	–
COc1ccc(O)c(-c2cc(-c3ccccc3Cl)[nH]n2)c1	–	83	–
COc1ccc(O)c(-c2cc(-c3cccc(Br)c3)[nH]n2)c1	7	70	–
Cc1ccc(O)c(-c2cc(-c3ccccc3C)[nH]n2)c1	3.4	20	IC50 [3]: > 50 µM; IC50 [4]: > 50 µM; Kic [5]: 1 µM; Kiuc [6]: 6 µM; IC50 [7]: > 100 µM; IC50 [8]: > 100 µM
Cc1ccc(-c2cc(-c3ccc(C)cc3O)[nH]n2)cc1	> 50	–	–
COc1ccc(O)c(-c2cc(-c3ccccc3Cl)n[nH]2)c1	6.6	–	–
COc1ccc(O)c(-c2cc(-c3ccc(F)cc3)[nH]n2)c1	11	78	–
Oc1ccc(Cl)cc1-c1cc(-c2ccccc2Cl)[nH]n1	> 50	–	–
Oc1ccccc1-c1cc(-c2ccccc2Cl)[nH]n1	4	–	–
c1ccc(-c2cc(-c3ccccc3)[nH]n2)cc1	> 50	–	–
Cc1ccccc1-c1cc(-c2ccccc2O)[nH]n1	–	76	–
Cc1ccccc1-c1cc(-c2ccccc2O)n[nH]1	7	–	–
Cc1ccc(-c2cc(-c3ccccc3C)[nH]n2)c(O)c1	10	71	–
COc1ccc(-c2cc(-c3ccc(C)cc3)[nH]n2)c(O)c1	> 50	–	–
Cc1ccc(O)c(-c2cc(-c3cccc(Br)c3)[nH]n2)c1	9.1	18	–
Cc1ccc(O)c(-c2cc(-c3cccc(F)c3)[nH]n2)c1	10	49	–
Cc1ccc(O)c(-c2cc(C(=O)NCc3ccccc3)[nH]n2)c1	> 50	–	–
Oc1ccccc1-c1cc(-c2ccco2)[nH]n1	7	34	–
